Calls of active or inactive are those of the source. The rule behind the calls is not given here.
Legend:
[1] = test system: Syrian golden hamster; test: Toxicity in Syrian hamster infected with Leishmania tropica MHOM/MA/1988/LEM1314 promastigotes assessed as mean serum creatinine levels at 200 mg/kg administered through oral gavage for 3 weeks starting at week 7 post infection measured 1 week post last dose (reference value: 0.19 mg/dl); type: organism-based, Mesocricetus auratus; conditions: in vivo, 168 h
[2] = test system: Syrian golden hamster; test: Toxicity in Syrian hamster infected with Leishmania tropica MHOM/MA/1988/LEM1314 promastigotes assessed as mean serum ALP levels at 5 % administered tropically on footpad for 3 weeks starting at week 7 post infection measured 1 week post last dose (reference value: 14.4 +/- 0.9 U/L); type: organism-based, Mesocricetus auratus; conditions: in vivo, topical_or_ocular, 168 h
[3] = test system: Syrian golden hamster; test: Toxicity in Syrian hamster assessed as mean serum AST levels at 500 mg/kg administered through oral gavage for 28 days (reference value: 83.4 +/- 4.2 U/L); type: organism-based, Mesocricetus auratus; conditions: in vivo, 672 h
[4] = test system: Leishmania tropica; test: (§1) Antileishmanial activity against Leishmania tropica MHOM/MA/1988/LEM1314 promastigotes infected in Syrian hamster assessed as reduction in amastigote levels in foodpad skin macerate at […] administered once daily through oral gavage for 3 weeks starting at week 7 post infection measured 1 week post last dose by Giemsa staining-based method; type: functional
[5] = test system: Syrian golden hamster; test: Toxicity in Syrian hamster infected with Leishmania tropica MHOM/MA/1988/LEM1314 promastigotes assessed as spleen weight at 5 % administered tropically on footpad for 3 weeks starting at week 7 post infection measured 1 week post last dose (reference value: 178.8 +/- 1.2 mg); type: organism-based, Mesocricetus auratus; conditions: in vivo, topical_or_ocular, 168 h
[6] = test system: Syrian golden hamster; test: Toxicity in Syrian hamster assessed as change in body weight at 500 mg/kg, po or 5 % administered tropically on footpad for 28 days; type: organism-based, Mesocricetus auratus; conditions: in vivo, 672 h
[7] = test system: Syrian golden hamster; test: Toxicity in Syrian hamster assessed as mean serum ALP levels at 500 mg/kg administered through oral gavage for 28 days (reference value: 14.4 +/- 2 U/L); type: organism-based, Mesocricetus auratus; conditions: in vivo, 672 h
[8] = test system: Syrian golden hamster; test: Toxicity in Syrian hamster assessed as mean serum AST levels at 5 % administered tropically on footpad for 28 days (reference value: 83.4 +/- 4.2 U/L); type: organism-based, Mesocricetus auratus; conditions: in vivo, topical_or_ocular, 672 h
[9] = test system: Leishmania tropica; test: (§2) Antileishmanial activity against Leishmania tropica MHOM/MA/1988/LEM1314 promastigotes infected in Syrian hamster assessed as reduction in parasite load in spleen at 2.5 % administered once daily tropically on footpad for 3 weeks starting at week 7 post infection measured 1 week post last dose by qPCR analysis relative to control; type: functional
Summary of the method: (§3)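 Hamsters were infected in the footpad and treated daily for 21 days from week 7 post-infection, n = 10/group, and sacrificed 1 week after the last dose. Footpad skin, liver and spleen DNA was assayed by L. tropica-specific TaqMan qPCR (chromosome 29 target), in triplicate with 50 ng DNA per 25 μL reaction. Load was interpolated from Ct on a calibration curve of promastigote DNA, relative to base-ointment controls.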

[10] = test system: Syrian golden hamster; test: Toxicity in Syrian hamster assessed as mean serum ALP levels at 5 % administered tropically on footpad for 28 days (reference value: 14.4 +/- 2 U/L); type: organism-based, Mesocricetus auratus; conditions: in vivo, topical_or_ocular, 672 h
[11] = test system: Syrian golden hamster; test: Toxicity in Syrian hamster infected with Leishmania tropica MHOM/MA/1988/LEM1314 promastigotes assessed as spleen weight at 200 mg/kg administered through oral gavage for 3 weeks starting at week 7 post infection measured 1 week post last dose (reference value: 178.8 +/- 1.2 mg); type: organism-based, Mesocricetus auratus; conditions: in vivo, 168 h
[12] = test system: Syrian golden hamster; test: Toxicity in Syrian hamster infected with Leishmania tropica MHOM/MA/1988/LEM1314 promastigotes assessed as urea levels at 5 % administered tropically on footpad for 3 weeks starting at week 7 post infection measured 1 week post last dose (reference value: 32.5 +/- 0.8 mg/dl); type: organism-based, Mesocricetus auratus; conditions: in vivo, topical_or_ocular, 168 h
[13] = test system: Syrian golden hamster; test: Toxicity in Syrian hamster infected with Leishmania tropica MHOM/MA/1988/LEM1314 promastigotes assessed as urea levels at 2.5 % administered tropically on footpad for 3 weeks starting at week 7 post infection measured 1 week post last dose (reference value: 32.5 +/- 0.8 mg/dl); type: organism-based, Mesocricetus auratus; conditions: in vivo, topical_or_ocular, 168 h
[14] = test system: Syrian golden hamster; test: Toxicity in Syrian hamster infected with Leishmania tropica MHOM/MA/1988/LEM1314 promastigotes assessed as mean serum AST levels at 5 % administered tropically on footpad for 3 weeks starting at week 7 post infection measured 1 week post last dose (reference value: 77.1 +/- 0.9 U/L); type: organism-based, Mesocricetus auratus; conditions: in vivo, topical_or_ocular, 168 h
[15] = test system: Syrian golden hamster; test: Toxicity in Syrian hamster infected with Leishmania tropica MHOM/MA/1988/LEM1314 promastigotes assessed as spleen weight at 2.5 % administered tropically on footpad for 3 weeks starting at week 7 post infection measured 1 week post last dose (reference value: 178.8 +/- 1.2 mg); type: organism-based, Mesocricetus auratus; conditions: in vivo, topical_or_ocular, 168 h
[16] = test system: Syrian golden hamster; test: Toxicity in Syrian hamster infected with Leishmania tropica MHOM/MA/1988/LEM1314 promastigotes assessed as mean serum ALT levels at 200 mg/kg administered through oral gavage for 3 weeks starting at week 7 post infection measured 1 week post last dose (reference value: 81.6 +/- 4.9 U/L); type: organism-based, Mesocricetus auratus; conditions: in vivo, 168 h
[17] = test system: Syrian golden hamster; test: Toxicity in Syrian hamster assessed as spleen weight at 5 % administered tropically on footpad for 28 days (reference value: 179.4 +/- 19.8 mg); type: organism-based, Mesocricetus auratus; conditions: in vivo, topical_or_ocular, 672 h
[18] = test system: Leishmania tropica; test: as §2, with “foodpad skin” for “spleen”; type: functional; parameters: scale not given: the % may be the effect or the level left; summary of the method: as §3
[19] = test system: Syrian golden hamster; test: Toxicity in Syrian hamster assessed as redness at 500 mg/kg, po or 5 % administered tropically on footpad for 28 days; type: organism-based, Mesocricetus auratus; conditions: in vivo, 672 h
[20] = test system: Syrian golden hamster; test: Toxicity in Syrian hamster assessed as urea levels at 5 % administered tropically on footpad for 28 days (reference value: 33.2 +/- 2.8 mg/dl); type: organism-based, Mesocricetus auratus; conditions: in vivo, topical_or_ocular, 672 h
[21] = test system: Syrian golden hamster; test: Toxicity in Syrian hamster infected with Leishmania tropica MHOM/MA/1988/LEM1314 promastigotes assessed as spleen weight at 1 % administered tropically on footpad for 3 weeks starting at week 7 post infection measured 1 week post last dose (reference value: 178.8 +/- 1.2 mg); type: organism-based, Mesocricetus auratus; conditions: in vivo, topical_or_ocular, 168 h
[22] = test system: Syrian golden hamster; test: Toxicity in Syrian hamster assessed as mean serum ALT levels at 5 % administered tropically on footpad for 28 days (reference value: 82.2 +/- 4.8 U/L); type: organism-based, Mesocricetus auratus; conditions: in vivo, topical_or_ocular, 672 h
[23] = test system: Syrian golden hamster; test: Toxicity in Syrian hamster assessed as spleen weight at 500 mg/kg administered through oral gavage for 28 days (reference value: 179.4 +/- 19.8 mg); type: organism-based, Mesocricetus auratus; conditions: in vivo, 672 h
[24] = test system: Leishmania tropica; test: as §1, with “parasite load” for “amastigote levels”, “skin” for “skin macerate”, “qPCR analysis relative to control” for “Giemsa staining-based method”; type: functional; parameters: scale not given: the % may be the effect or the level left; summary of the method: as §3
[25] = test system: Syrian golden hamster; test: Toxicity in Syrian hamster infected with Leishmania tropica MHOM/MA/1988/LEM1314 promastigotes assessed as diarrhea at 200 mg/kg administered through oral gavage for 3 weeks starting at week 7 post infection measured during compound dosing or measured 1 week post last dose; type: organism-based, Mesocricetus auratus; conditions: in vivo, 168 h
Summary of the method: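 Infected hamsters were treated daily for 21 days from week 7 post-infection (ointment 1–5%, 200 mg/kg gavage, or intralesional meglumine antimoniate 2 mg SbV/kg). Clinical signs and body weight were monitored during treatment and a 7-day follow-up. After sacrifice, liver and spleen were weighed and serum ALP, ALT, creatinine, urea and AST were measured with kits, compared with untreated infected animals.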

[26] = test system: Syrian golden hamster; test: Toxicity in Syrian hamster assessed as stress at 500 mg/kg, po or 5 % administered tropically on footpad for 28 days; type: organism-based, Mesocricetus auratus; conditions: in vivo, 672 h
[27] = test system: Leishmania tropica; test: as §2, with “1” for “2.5”; type: functional; summary of the method: as §3

CC(C)=CCC[C@](C)(O)[C@@H]1CC=C(C)CC1 [LEVOMENOL]
Activity [1]: 0.2 mg/dL
Activity [2]: 14.7 U/L
Activity [3]: 82.2 U/L
Activity [4]: Active
Activity [5]: 193.1 mg
Activity [6]: Non-Toxic
Activity [7]: 14.7 U/L
Activity [8]: 83.4 U/L
Activity [9]: Active
Activity [10]: 14.1 U/L
Activity [11]: 177.3 mg
Activity [12]: 34.2 mg/dL
Activity [13]: 33.6 mg/dL
Activity [14]: 73 U/L
Activity [15]: 178.4 mg
Activity [16]: 81.6 U/L
Activity [17]: 180.2 mg
Activity [18]: 83%
Activity [19]: Non-Toxic
Activity [20]: 33.9 mg/dL
Activity [21]: 175.3 mg
Activity [22]: 82.5 U/L
Activity [23]: 181.2 mg
Activity [24]: 74%
Activity [25]: Non-Toxic
Activity [26]: Non-Toxic
Activity [27]: Active

Source: ChEMBL document CHEMBL3872233, “Topical Treatment of Leishmania tropica Infection Using (-)-α-Bisabolol Ointment in a Hamster Model: Effectiveness and Safety Assessment” (J Nat Prod, 2016)
